One experiment relates to Saccharomyces cerevisiae. Briefly: Antifungal activity against Saccharomyces cerevisiae ATCC 9763 by agar dilution method. The experiment is classed as functional, organism-based. The procedure, abridged:
(§1)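 Sabouraud chloramphenicol agar dilution in 96-well plates. Strains were grown on Sabouraud chloramphenicol agar slants for 48 h at 30 °C and suspended in sterile distilled water, adjusted to 10^6 viable cells/mL. DMSO stocks were serially two-fold diluted into the agar to give 0.10–50 µg/mL, with DMSO ≤2% final. 5 µL inoculum per well; incubated 24, 48 or 72 h at 30 °C per control growth; MIC recorded.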
(In general: In agar dilution the substance is mixed into plates at graded concentrations.)

For experiment [1], the system named is Trichophyton rubrum. Kind of experiment: Antifungal activity against Trichophyton rubrum C 113 by agar dilution method. The experiment is classed as functional. The procedure, abridged: (§2)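 Dermatophytes were tested by agar dilution on Sabouraud chloramphenicol agar in 96-well plates. DMSO stock solutions were serially two-fold diluted into the medium to give final concentrations of 0.10–50 µg/mL, with DMSO not exceeding 2%. Each well received 5 µL of spore suspension.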

The subject of a further experiment is Aspergillus fumigatus. Kind of experiment: Antifungal activity against Aspergillus fumigatus ATCC 26934 by agar dilution method. The experiment is classed as functional, organism-based. The procedure, abridged:
as §1

The test system of another experiment is Aspergillus flavus. Briefly: Antifungal activity against Aspergillus flavus ATCC 9170 by agar dilution method. The experiment is classed as functional, organism-based. The procedure, abridged:
as §1

The test system of experiment [2] is Nannizzia gypsea. Briefly: Antifungal activity against Microsporum gypseum C 115 by agar dilution method. The experiment is classed as functional. In a few lines:
as §2

Experiment [3] has as its system Trichophyton mentagrophytes. Kind of experiment: Antifungal activity against Trichophyton mentagrophytes ATCC by agar dilution method. The experiment is classed as functional. The procedure, abridged:
as §2

Experiment [4] has as its system Epidermophyton floccosum. Kind of experiment: Antifungal activity against Epidermophyton floccosum C 114 by agar dilution method. The experiment is classed as functional. The procedure, abridged:
as §2

Another experiment concerns Candida albicans. Kind of experiment: Antifungal activity against Candida albicans ATCC 10231 by agar dilution method. It is filed as functional, organism-based. The procedure, abridged: as §1
For the next experiment, the system named is Aspergillus niger. Kind of experiment: Antifungal activity against Aspergillus niger ATCC 9029 by agar dilution method. The experiment is classed as functional, organism-based. In a few lines: as §1
A further experiment has as its system Cryptococcus neoformans. Briefly: Antifungal activity against Cryptococcus neoformans ATCC 32264 by agar dilution method. It is filed as functional, organism-based. The procedure, abridged:
as §1

Experiment [5] has as its system Trichophyton mentagrophytes. Kind of experiment: Antifungal activity against Trichophyton mentagrophytes ATCC 9972 up to 50 ug/mL by agar dilution method. It is filed as functional, organism-based. The procedure, abridged: as §2
In experiment [6] the test system is Trichophyton rubrum. Briefly: Antifungal activity against Trichophyton rubrum C 113 up to 50 ug/mL by agar dilution method. It is filed as functional, organism-based. In a few lines: as §2
Experiment [7] deals with Epidermophyton floccosum. Briefly: Antifungal activity against Epidermophyton floccosum C 114 up to 50 ug/mL by agar dilution method. It is filed as functional, organism-based. The procedure, abridged: as §2
For experiment [8], the system named is Microsporum canis. Briefly: Antifungal activity against Microsporum canis C 112 up to 50 ug/mL by agar dilution method. The experiment is classed as functional, organism-based. The procedure, abridged:
as §2

In experiment [9] the test system is Microsporum canis. Kind of experiment: Antifungal activity against Microsporum canis C 112 by agar dilution method. The experiment is classed as functional. The procedure, abridged: as §2
The test system of experiment [10] is Nannizzia gypsea. Briefly: Antifungal activity against Microsporum gypseum C 115 up to 50 ug/mL by agar dilution method. It is filed as functional, organism-based. The procedure, abridged:
as §2

Converted amounts (≈) assume the structure as drawn. The source made the active and inactive calls. The rule behind the calls is not given here. Where only a bound is given, the exact number is not on record here.

In general, MIC refers to the least concentration at which growth counts as inhibited. Read a high MIC as a less susceptible organism. With `C=CCc1ccc(OC)c(OC)c1` [METHYLEUGENOL], the result in the experiment with Saccharomyces cerevisiae, with Aspergillus fumigatus, with Aspergillus flavus, in the experiment with Candida albicans, with Aspergillus niger and in the experiment with Cryptococcus neoformans was inactive. In addition, the result (in experiment [5]; with Trichophyton rubrum [6]; in the experiment with Epidermophyton floccosum [7]; in the experiment on Microsporum canis [8]; in the experiment with Nannizzia gypsea [10]) was inactive. The MIC (against Trichophyton rubrum [1]; with Nannizzia gypsea [2]; in experiment [3]; against Epidermophyton floccosum [4]; in the experiment on Microsporum canis [9]) was over 50 µg/mL throughout.
As to `CCC(=O)c1ccc(OC)cc1`, the result in the experiment on Saccharomyces cerevisiae, with Aspergillus fumigatus, in the experiment on Aspergillus flavus, with Candida albicans, in the experiment on Aspergillus niger and in the experiment with Cryptococcus neoformans was inactive. Besides, the result (in [5]; in the experiment with Trichophyton rubrum [6]; in the experiment on Epidermophyton floccosum [7]; in the experiment on Microsporum canis [8]; with Nannizzia gypsea [10]) was inactive. Further, the MIC (against Trichophyton rubrum [1]; in the experiment with Nannizzia gypsea [2]; in experiment [3]; against Epidermophyton floccosum [4]; in the experiment on Microsporum canis [9]) was over 50 µg/mL throughout.
As for `CCC(O)c1ccc2c(c1)OCO2` (centres undefined), the outcome with Saccharomyces cerevisiae, in the experiment with Aspergillus fumigatus, in the experiment with Aspergillus flavus, with Candida albicans, with Aspergillus niger and in the experiment on Cryptococcus neoformans was inactive. Moreover, the outcome (in experiment [5]; with Trichophyton rubrum [6]; in the experiment with Epidermophyton floccosum [7]; in the experiment on Microsporum canis [8]; with Nannizzia gypsea [10]) was inactive. The MIC (against Trichophyton rubrum [1]; against Nannizzia gypsea [2]; in experiment [3]; with Epidermophyton floccosum [4]; in the experiment with Microsporum canis [9]) was over 50 µg/mL in each case.
As for `CCC(=O)c1ccc(OC)c(OC)c1`, the outcome in the experiment on Saccharomyces cerevisiae, in the experiment with Aspergillus fumigatus, in the experiment on Aspergillus flavus, with Candida albicans, in the experiment with Aspergillus niger and in the experiment with Cryptococcus neoformans was inactive. For the same compound, the outcome (in experiment [5]; in the experiment on Trichophyton rubrum [6]; in the experiment with Epidermophyton floccosum [7]; in the experiment with Microsporum canis [8]; in the experiment with Nannizzia gypsea [10]) was inactive. Besides, the MIC against Trichophyton rubrum [1] is over 50 µg/mL; in the experiment on Nannizzia gypsea [2], over 50 µg/mL; in experiment [3] it was over 50 µg/mL; with Epidermophyton floccosum [4], 50 µg/mL (≈ 257 µM); against Microsporum canis [9], over 50 µg/mL.
As for `CC(Cl)C(=O)c1cc2ccccc2c2ccccc12` (centres undefined), the outcome with Saccharomyces cerevisiae, in the experiment with Aspergillus fumigatus, in the experiment on Aspergillus flavus, in the experiment on Candida albicans, with Aspergillus niger and with Cryptococcus neoformans was inactive. The result (in experiment [5]; with Trichophyton rubrum [6]; in the experiment with Epidermophyton floccosum [7]; with Nannizzia gypsea [10]) was inactive. The MIC was found to be 1.5 µg/mL (≈ 5.58 µM) with Trichophyton rubrum [1]; 10 µg/mL (≈ 37.2 µM) in the experiment on Nannizzia gypsea [2]; 3 µg/mL (≈ 11.2 µM) in [3]; 15 µg/mL (≈ 55.8 µM) against Epidermophyton floccosum [4]; 3 µg/mL (≈ 11.2 µM) against Microsporum canis [9].

Source of the values: ChEMBL document CHEMBL1144120, “In vitro evaluation of antifungal properties of phenylpropanoids and related compounds acting against dermatophytes” (1999).
